Reference: the array DNA melting data of Ke et al. (doi:10.1101/2024.01.08.574731)

Experiments:
[1] = folding enthalpy; higher = less favourable; fluorescence melt of hairpins on a sequencing array, two-state fit; details: sodium 0.088 M
Outline: (§1)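 With Cy3 and quencher oligos annealed, library hairpins on a sequenced MiSeq flow cell were imaged for Cy3 fluorescence in 50 mM Na-HEPES pH 8.0, 25 mM NaCl, in 2.5 °C steps up to 60 °C. Melting temperature and folding enthalpy were derived from bootstrapped two-state fits of signals normalised to pre-quench Cy3 and to control constructs. Four replicates were combined by inverse variance, with fitted temperatures raised by 9.35 °C to match UV melts.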

[2] = melting temperature; fluorescence melt of hairpins on a sequencing array, two-state fit, raised by 9.35 °C to match UV melts; details: sodium 0.088 M
Outline: as §1

Row | Sequence | folding enthalpy [1] [kcal/mol] | Tm [2] [°C]
1 | GTCCTGGGAAACCAGGAC (((((((....))))))) | -36 | 66.7
2 | GATCTAAAAGTAGATC ((((((....)))))) | -17.5 | 29.6
3 | GGGCACGGAAACGTGTCC ((.((((....)))).)) | -40.8 | 63.4
4 | GAGTCTGGAAACAGACCC (.(((((....))))).) | -14.2 | 38
5 | GATCCTCGAGAGGATC ((((((....)))))) | -42.7 | 56.8
6 | GGGACGGGAAACCACCCC (((..((....))..))) | -18.4 | 32.1
7 | GCATAGCGAAAGCTACGC ((.((((....)))).)) | -20.3 | 52.9
8 | GTCAAATCGAAAGATGAC (((..(((....)))))) | -16.1 | 35.6
9 | GTGGTTGGAAACGATCAC (((.(.(....).).))) | -18 | 34.1
10 | GACCACGAAAGTGTAGTC ((((((....)))..))) | -18.6 | 41.1
11 | GGTGTCGAAAGACACACC ((((((....)))..))) | -9.34 | 52.5
12 | GCTAGGCGAAAGCCAAGC (((.(((....))).))) | -40 | 56.1
13 | GTAATCGAAAGATTCTAC ((((((....)))..))) | -18.5 | 28.8
14 | GCGCGCGAAAGCGCACGC ((((((....)))..))) | -11.7 | 67
15 | GAGCTCCGAAAGGATCTC (((.(((....))).))) | -25 | 46.4
16 | GCGACGCGAAAGCTACGC (((..((....))..))) | -18.6 | 52.5
17 | GCGTTCGAAAGAATGCGC ((((((....)))..))) | -28.8 | 57.3
18 | GACGATGGAAACATCGTC (((((((....))))))) | -41.7 | 67.9
19 | GCGACCAGTCGC ((((....)))) | -32.7 | 57.3

Row | Sequence | folding enthalpy [1] [kcal/mol] | Tm [2] [°C]
20 | GCGAGGCGAAAGCTACGC (((..((....))..))) | -24.3 | 62
21 | GCAGGGCGAAAGCCTCGC ((..(((....)))..)) | -16.4 | 52
22 | GTACCGAAAGGTAC (((((....))))) | -27 | 65.9
23 | GACTATGGAAACATGGTC (((.(((....))).))) | -35.5 | 45.4
24 | GTCTACGAAAGTAGGAC ((((((....))).))) | -16.5 | 44
25 | GTATGAGGAAACTTATAC ((((.((....)).)))) | -25.7 | 31.2
26 | GGTCCCGGAAACGGGATC (.(((((....))))).) | -24.2 | 57.1
27 | GATCGTCTTAACGATC ((((((....)))))) | -41.3 | 58.5
28 | GGATTCGAAAGAATCTCC ((((((....)))..))) | -14.2 | 43.8
29 | GATCGAATCATCGATC ((((((....)))))) | -35.7 | 51.9
30 | GTAACCGAAAGGTGCTAC ((((((....)))..))) | -13.1 | 39.1
31 | GGCATCGGAAACGATGTC (.(((((....))))).) | -42.1 | 55.9
32 | GGATACCGAAAGGTTTCC (((.(((....))).))) | -37.6 | 50.2
33 | GCCCTAGAAATAGGGC ((((((....)))))) | -37.2 | 59.1
34 | CGGGCGGAAACGCGGCCG ((((((....)))..))) | -36 | 59.5
35 | GGGTTTGGAAACAAACCC (((((((....))))))) | -39.6 | 66.8
36 | GATCAATAACTTGATC ((((((....)))))) | -31.6 | 39.4
37 | GCCACTTCGAAAGAAGGC (((..(((....)))))) | -13 | 35.5
38 | GATTGGGGAAACCCAACC (.(((((....))))).) | -14.5 | 36.7
